Measured values reported in ChEMBL document CHEMBL1158684, “Cicadapeptins I and II: new Aib-containing peptides from the entomopathogenic fungus Cordyceps heteropoda” (2005).
Active and inactive are the calls of the source. The calls are words filed in the database; no cut-off is given here. Where a SMILES comes first, the peptide text is derived from it. [ ]: non-standard residue; d: D form. The star is where a group is joined. Hyp = O=C(O)[C@@H]1C[C@@H](O)CN1; Decanoyl = CCCCCCCCCC(=O)*; X1 = CC(C)C[C@@H](CN)N*; Aib = CC(C)(N)C(=O)O

Experiments:
Bacillus cereus [1] = assay: Antimicrobial activity against Bacillus cereus at 100 ug/disk by disk diffusion assay; assay type: functional; details: read-out: IZ
How it was run: (§1)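 Bacterial targets grown 24 h in nutrient broth. 0.6 mL of culture was spread on 9 cm nutrient agar plates and dried 1 h. Test samples in 10 µL MeOH were applied to 4 mm filter paper disks, air-dried 1 h and placed on the plates. Read-out was the inhibition zone diameter in mm.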

Bacillus subtilis [2] = assay: Antimicrobial activity against Bacillus subtilis at 100 ug/disk by disk diffusion assay; assay type: functional; details: read-out: IZ; how it was run: as §1
Escherichia coli [3] = assay: Antimicrobial activity against Escherichia coli at 100 ug/disk by disk diffusion assay; assay type: functional; details: read-out: IZ; how it was run: as §1
Bacillus cereus [4] = assay: Antimicrobial activity against Bacillus cereus by disk diffusion assay; assay type: functional, organism-based; how it was run: as §1
Bacillus subtilis [5] = assay: Antimicrobial activity against Bacillus subtilis by disk diffusion assay; assay type: functional, organism-based; how it was run: as §1
Escherichia coli [6] = assay: Antimicrobial activity against Escherichia coli by disk diffusion assay; assay type: functional, organism-based; how it was run: as §1
Botrytis cinerea = assay: Antimicrobial activity against Botrytis cinerea by disk diffusion assay; assay type: functional
How it was run: (§2)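 Filamentous fungal targets were tested on potato dextrose agar plates spread with 0.6 mL spore suspension (1 × 10^6 spores/mL) and dried 1 h. Samples in 10 µL MeOH were loaded on 4 mm paper disks, air-dried 1 h and laid on the plates. Activity was scored as inhibition zone size in mm.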

Colletotrichum fragariae = assay: Antimicrobial activity against Colletotrichum fragariae by disk diffusion assay; assay type: functional; how it was run: as §2
[7] = test system: Colletotrichum gloeosporioides; assay: Antimicrobial activity against Colletotrichum gloeosporioides by disk diffusion assay; assay type: functional; how it was run: as §2
Fusarium oxysporum = assay: Antimicrobial activity against Fusarium oxysporum by disk diffusion assay; assay type: functional; how it was run: as §2
Bacillus cereus [8] = assay: Antimicrobial activity against Bacillus cereus at 30 ug/disk by disk diffusion assay; assay type: functional; details: read-out: IZ; how it was run: as §1
Bacillus subtilis [9] = assay: Antimicrobial activity against Bacillus subtilis at 30 ug/disk by disk diffusion assay; assay type: functional; details: read-out: IZ; how it was run: as §1

CCCCCCCCCC(=O)N1C[C@H](O)C[C@H]1C(=O)N1C[C@H](O)C[C@H]1C(=O)N[C@H](C(=O)NC(C)(C)C(=O)N[C@@H](CCC(N)=O)C(=O)NC(C)(C)C(=O)N[C@H](C(=O)N[C@H](CN)CC(C)C)[C@@H](C)CC)C(C)C [CICADAPEPTIN II] (Decanoyl-[Hyp][Hyp]V[Aib]Q[Aib]I-X1)
zone of inhibition at 100 µg/disc (Bacillus cereus [1]): 12 mm
zone of inhibition at 100 µg/disc (Bacillus subtilis [2]): 11 mm
zone of inhibition at 100 µg/disc (Escherichia coli [3]): 16 mm

CCCCCCCCCC(=O)N1C[C@H](O)C[C@H]1C(=O)N1C[C@H](O)C[C@H]1C(=O)N[C@H](C(=O)NC(C)(C)C(=O)N[C@@H](CCC(N)=O)C(=O)NC(C)(C)C(=O)N[C@@H](CC(C)C)C(=O)N[C@H](CN)CC(C)C)C(C)C [CICADAPEPTIN I] (Decanoyl-[Hyp][Hyp]V[Aib]Q[Aib]L-X1)
zone of inhibition at 100 µg/disc (Bacillus cereus [1]): 13 mm
zone of inhibition at 100 µg/disc (Bacillus subtilis [2]): 13 mm
zone of inhibition at 100 µg/disc (Escherichia coli [3]): 16 mm

CCCCCCC(=O)CCCCCC/C=C/C[C@@H](O)[C@H](O)[C@@](N)(CO)C(=O)O [MYRIOCIN]
Activity (Bacillus cereus [4]): inactive
Activity (Bacillus subtilis [5]): inactive
Activity (Escherichia coli [6]): inactive
inhibition zone (IZ) (Botrytis cinerea): 28 mm
inhibition zone (IZ) (Colletotrichum fragariae): 14 mm
inhibition zone (IZ) [7]: 8 mm
inhibition zone (IZ) (Fusarium oxysporum): 17 mm

CN(C)[C@@H]1C(O)=C(C(N)=O)C(=O)[C@@]2(O)C(O)=C3C(=O)c4c(O)cccc4[C@@](C)(O)[C@H]3C[C@@H]12 [TETRACYCLINE]
zone of inhibition at 30 µg/disc (Bacillus cereus [8]): 29 mm
zone of inhibition at 30 µg/disc (Bacillus subtilis [9]): 18 mm
